High-throughput results (PubChem BioAssay)
UBC13 inh = human UBC13 polyubiquitination inhibition; P61088; UBC13 polyubiquitin chain formation, TR-FRET; inhibition, % at 20 µM; actives 0.47% (n = 330,000); AID 485273; in the data active means inhibition above about 45%, passing the limit was not always enough; inconclusive means no clear call, values can overlap the other calls
Mdm2 MdmX PPI = inhibitors of human Mdm2/MdmX interaction; SaOS-2 split-luciferase Mdm2/MdmX complementation, luminescence; inhibition, % at 8 µM; actives 3% (n = 330,000); AID 485346;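 active means inhibition of at least 50% at 8 µM in the primary screen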
Target sequence (O15151 whole entry, looked up): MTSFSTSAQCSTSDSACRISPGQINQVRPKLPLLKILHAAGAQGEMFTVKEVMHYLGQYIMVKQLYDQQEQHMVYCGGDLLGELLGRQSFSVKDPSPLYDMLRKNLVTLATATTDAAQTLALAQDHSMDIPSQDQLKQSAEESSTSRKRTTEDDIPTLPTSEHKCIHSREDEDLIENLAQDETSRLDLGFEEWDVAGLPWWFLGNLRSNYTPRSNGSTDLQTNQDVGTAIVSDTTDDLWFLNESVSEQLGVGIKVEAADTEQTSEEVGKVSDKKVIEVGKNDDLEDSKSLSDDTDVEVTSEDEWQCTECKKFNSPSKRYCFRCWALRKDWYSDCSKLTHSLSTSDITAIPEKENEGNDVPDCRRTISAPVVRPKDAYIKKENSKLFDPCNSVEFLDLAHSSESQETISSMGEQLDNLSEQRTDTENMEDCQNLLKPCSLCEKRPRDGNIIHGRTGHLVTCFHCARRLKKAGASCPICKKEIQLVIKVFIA
Target sequence (Q00987 whole entry, looked up): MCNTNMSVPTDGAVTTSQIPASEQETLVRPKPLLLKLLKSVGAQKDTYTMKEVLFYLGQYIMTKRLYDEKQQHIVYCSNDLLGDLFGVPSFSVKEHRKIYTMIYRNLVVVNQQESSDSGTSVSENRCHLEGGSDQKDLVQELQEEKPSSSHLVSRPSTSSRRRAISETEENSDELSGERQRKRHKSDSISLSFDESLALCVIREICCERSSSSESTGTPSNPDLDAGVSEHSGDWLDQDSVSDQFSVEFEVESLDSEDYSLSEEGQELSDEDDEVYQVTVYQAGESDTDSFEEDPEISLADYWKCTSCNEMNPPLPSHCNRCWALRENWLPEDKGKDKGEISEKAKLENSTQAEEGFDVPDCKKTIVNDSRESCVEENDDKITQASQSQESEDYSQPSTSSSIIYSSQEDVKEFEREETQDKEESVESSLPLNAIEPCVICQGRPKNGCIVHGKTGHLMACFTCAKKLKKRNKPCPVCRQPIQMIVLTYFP
UPR CHOP act = activators of apoptotic arm of unfolded protein response (CHOP); CHO-CHOP luciferase reporter, UPR activation, luminescence; percent of tunicamycin response over DMSO baseline; activation, % at 10 µM; actives 0.34% (n = 330,000); AID 449763;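 active means at 10 µM dose, activation of 40% or more, normalized to positive control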
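System: CHO-CHOP luciferase reporter cell line; amount: 500 cells/well; buffer or medium: F12 medium containing 10% fetal bovine serum; incubation: 6 h compound exposure at 37 °C after overnight seeding; measured by: luciferase luminescence after 10 min with Steady-Glo reagent; evaluation: % reporter activation, DMSO baseline versus tunicamycin full activation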
Apaf-1 inh = human Apaf-1 inhibition | O14727 | AID 489030 | reconstituted apoptosome caspase-3 activity, DEVD-Rh110 fluorescence | actives 0.71% (n = 330,000) | inhibition, % at 20 µM; active means inhibition of at least 40% at 20 µM
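Material: reconstituted apoptosome with Apaf-1, cytochrome c, caspase-9, procaspase-3, dATP. Technique: Rh110 fluorescence intensity. Buffer or medium: pH 7.5 Hepes buffer with CHAPS, BSA, DTT. Times: 30 min plus 50 min, RT.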
XBP1 UPR activ = activators of adaptive arm of unfolded protein response (XBP1) | CHO-XBP1 luciferase reporter, IRE1-XBP1 UPR activation, luminescence; percent of tunicamycin response, DMSO as zero | activation, % at 20 µM | actives 0.33% (n = 330,000) | AID 463104;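 active means versus positive control, 20 µM dose yields 30% or more activation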
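Assay system: CHO-XBP1 luciferase reporter cells; Schedule: 6 h treatment, 37 °C; Detection: glow luminescence from Steady-Glo reagent; Benchmarks: high control tunicamycin 10 µg/mL final, low control DMSO vehicle only.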
Casp3 UBC13 ctr = inhibits human caspase-3 in UBC13 counter-screen | shares compounds with UBC13 inh | Recombinant caspase-3, Caspase-Glo 3/7 luminescence, 60 min | inhibition, % at 20 µM | actives 4% (n = 1,400) | AID 488856;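 active means mean inhibition across replicates above about 26%, limit read from the data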
UBC13 conf = human UBC13 polyubiquitin inhibition, confirmed; shares compounds with UBC13 inh; UBC13 polyubiquitination, TR-FRET, biochemical; inhibition, % at 10 µM; actives 68% (n = 1,400); AID 488859; in the data active means inhibition above about 45%; inconclusive means no clear call, values can overlap the other calls
Mdm2-MdmX conf = confirmation of human Mdm2/MdmX interaction inhibitors; inhibition, % at 8 µM; AID 489028; shares compounds with Mdm2 MdmX PPI; actives 55% (n = 10,000); Mdm2-MdmX binding, luminescent assay; in the data active means inhibition above about 40%
FLuc counter = counter-screen for Mdm2/MdmX inhibitors: full-length luciferase; shares compounds with Mdm2 MdmX PPI; SaOS-2 full-length luciferase counterscreen, luminescence; inhibition, % at 8 µM; actives 77% (n = 6,200); AID 504607;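 active means mean inhibition at 8 µM reaching about 37%, which flags the compound as non-specific, limit read from the data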;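 further: p53-null SaOS-2 cells with luciferase driven by a doxycycline-inducible promoter; compound on cells about two nights before reading with doxycycline added after day one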
Numbers stand for hits; n = inactive; u = inconclusive; x = not tested or not shown. In the library only some 4.1% were active in any assay of this set; here they are far more common.

SMILES | UBC13 inh | Mdm2 MdmX PPI | UPR CHOP act | Apaf-1 inh | XBP1 UPR activ | Casp3 UBC13 ctr | UBC13 conf | Mdm2-MdmX conf | FLuc counter
CC1CN(c2ccc([N+](=O)[O-])c(NCCOc3ccc(Cl)cc3)c2)CC(C)N1 (stereo unspecified) | n | n | n | n | n | x | x | x | x
CC1CCCCN1C(=O)c1ccc(NC(=O)c2ccccc2Cl)cc1 (stereo unspecified) | n | n | n | n | n | x | x | x | x
CN(CCCNC(=O)CCCOc1cc(=O)n(C)c2ccccc12)Cc1ccccc1 | n | n | n | n | n | x | x | x | x
O=C(NC(=S)Nc1nc(-c2cccc([N+](=O)[O-])c2)cs1)c1ccccc1Cl | n | n | n | n | n | x | x | x | x
COc1ccc(C(=O)NCCc2nnc3ccc(SCC(=O)Nc4cc(C)on4)nn23)cc1 | n | n | n | n | n | x | x | x | x
COc1ccc(C2=Nn3c(nnc3-c3ccccc3F)SC2)cc1OC1CCOC1 (stereo unspecified) | 46 | 70 | n | n | n | n | n | 63 | n
CC(NCC(O)COc1ccc2ccccc2c1)c1ccccc1 (stereo unspecified) | n | n | n | n | n | x | x | x | x
Cc1c(NC(=O)Nc2ccccc2Cl)c(=O)n(-c2ccccc2)n1C | n | n | n | n | n | x | x | x | x
CCc1ccc(-c2cc3c(=O)n(CC(=O)NCCCN4CCC(Cc5ccccc5)CC4)nc(C)n3n2)cc1 | 60 | 100 | n | n | n | n | 86 | 99 | 53
CCOC(=O)c1c(-c2ccccc2)oc2ccc(OCC(O)CN(C)C)cc12 (stereo unspecified) | 47 | 74 | n | n | n | n | 52 | n | n
O=C(Nc1ccccc1N1CCCCC1)C1CCN(S(=O)(=O)c2ccccc2C(F)(F)F)CC1 | n | n | n | n | n | x | x | x | x
CCc1c(C)nc(N2CCN(c3ccc(OC)cc3)CC2)[nH]c1=O | n | n | n | n | n | x | x | x | x
CNCCC(Oc1ccc(C(F)(F)F)cc1)c1ccccc1 (stereo unspecified) | 50 | 51 | n | n | n | n | n | n | x
Oc1[nH]c2ccc(Br)cc2c1N=NC(=S)NCC1CCCO1 (stereo unspecified) | 79 | 68 | n | n | n | n | 97 | 53 | 48
C/C=C1\COC(C(=O)NCc2ccccc2)(C(F)(F)F)C=C1C=C1CCCCC1 (stereo unspecified) | n | n | n | n | n | x | x | x | x
NC(N)=N/N=C/c1ccc2cccc(OCc3ccccc3)c2n1 | 50 | 51 | n | n | n | n | n | 60 | 81
CCN1CCN(CCNC(=O)c2ccc3c(c2)N(Cc2ccc(F)cc2)C(=O)/C(=C/c2ccccc2)S3)CC1 | 65 | 96 | n | n | n | n | 92 | 74 | n
C/C=C1\COC(C(=O)NCCN2CCCC2)(C(F)(F)F)C=C1C=C1CCCCC1 (stereo unspecified) | 55 | 53 | n | n | n | n | 52 | n | x
O=C1c2cccc3cccc(c23)C(=O)N1CCN1CCN(CC(O)COc2ccc3ccccc3c2)CC1 (stereo unspecified) | 105 | 67 | n | n | n | n | 112 | n | x
COc1ccc(Nc2cc(Nc3cc(OC)c(OC)c(OC)c3)ncn2)cc1 | 55 | 65 | n | n | n | n | 58 | n | x
CC1(NC(=O)Cc2c(F)cccc2Cl)CCS(=O)(=O)C1 (stereo unspecified) | n | n | n | n | n | x | x | x | x
Cc1nc2c(-c3ccccc3)c(C)[nH]n2c(=O)c1Cc1ccccc1 | n | n | n | n | n | x | x | x | x
CCC(=O)Nc1c(C)nn(-c2ccc(C)c(C)c2)c1C | n | n | n | n | n | x | x | x | x
CCCCC(=O)Nc1ccc2c3c(cccc13)C(=O)N2CC | 60 | 55 | n | n | n | n | 66 | n | 59
Cc1cc(C)cc(NC(=O)[C@H](NC(=O)[C@@H]2Cc3ccccc3CN2)c2ccccc2)c1 | n | n | n | n | n | x | x | x | x
SMILES | UBC13 inh | Mdm2 MdmX PPI | UPR CHOP act | Apaf-1 inh | XBP1 UPR activ | Casp3 UBC13 ctr | UBC13 conf | Mdm2-MdmX conf | FLuc counter
CCOC(=O)c1c(NC(=O)CSc2nc3ccccc3[nH]2)sc2c1CC(C)(C)NC2(C)C | n | n | n | n | n | x | x | x | x
O=C(Nc1ccc(Cl)c(C(F)(F)F)c1)NC1CC2CCCC(C1)N2Cc1ccccc1 (stereo unspecified) | 46 | 83 | n | n | n | n | 63 | 52 | 60
O=C(O)C1CCN(C(=O)CSc2nnc3ccccn23)CC1 | n | n | n | n | n | x | x | x | x
COc1cccc(/C=C2/Sc3ccc(C(=O)NCCN4CCCC4)cc3NC2=O)c1 | 50 | 58 | n | n | n | n | 74 | n | x
COc1ccc(CNC(=O)CN2CCN(c3ccccc3)CC2)cc1 | n | n | n | n | n | x | x | x | x
COc1ccc(Nc2c3ccccc3nc3ccccc23)cc1 | n | n | n | n | n | x | x | x | x
O=C(C[n+]1ccc(/C=C/c2ccccc2)cc1)c1ccc2c(c1)OCCO2 | 53 | 75 | n | n | n | n | n | n | x
NC1=NC[C@H](Cc2ccccc2)N1CCCCC1CCCCC1 | 86 | 78 | n | 67 | n | n | 80 | n | x
CCN1CCN(CCNC(=O)c2ccc3nc(-c4cccc(C)c4)c(-c4cccc(C)c4)nc3c2)CC1 | 54 | 100 | n | 47 | n | n | 84 | 59 | n
CCCCCCOc1ccc(/C(C)=N/NC2=NCCN2)cc1 | 60 | 90 | n | n | n | n | 85 | n | x
CN(C)CCN(C(=O)c1ccc(C(=O)c2ccccc2)cc1)c1nc2cc3c(cc2s1)OCCO3 | n | n | n | n | n | x | x | x | x
COc1ccc(CC(=O)NN2C(=O)c3ccccc3C2=O)cc1 | n | n | n | n | n | x | x | x | x
Cc1nc(Nc2cnc(/C=C/c3cc(C(=O)Nc4cccc(C(F)(F)F)c4)ccc3C)cn2)cc(N2CCNCC2)n1 | 88 | 90 | n | 75 | n | n | 116 | 52 | 49
O=C1C2C3C=CC(C4CC34)C2C(=O)N1c1cccc2ccccc12 (stereo unspecified) | n | n | n | n | n | x | x | x | x
O=C(NCC1CCCCC1)C1(CC2CC(c3cccc(Br)c3)=NO2)CCNCC1 (stereo unspecified) | 51 | 79 | n | n | n | n | 52 | n | x
